# Source: PubChem BioAssay
# Most compounds without a hit are left out; they make up all but 1.8% or so of the library.
# M4 PAM: human M4 muscarinic receptor positive allosteric modulators, primary screen, CHO-K1 cells, Fluo-8 calcium fluorescence; Muscarinic acetylcholine receptor M4 (Homo sapiens), P08173; CHO-K1 hM4/Gqi5, ACh EC20; 0% = ACh EC20, 100% = maximal ACh; activation, % at 3 µM; 360,000 tested, 0.4% active;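 active means activation above its plate's cutoff, the mean activation of sample wells plus 3 SD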
# Target sequence (P08173 whole entry, looked up): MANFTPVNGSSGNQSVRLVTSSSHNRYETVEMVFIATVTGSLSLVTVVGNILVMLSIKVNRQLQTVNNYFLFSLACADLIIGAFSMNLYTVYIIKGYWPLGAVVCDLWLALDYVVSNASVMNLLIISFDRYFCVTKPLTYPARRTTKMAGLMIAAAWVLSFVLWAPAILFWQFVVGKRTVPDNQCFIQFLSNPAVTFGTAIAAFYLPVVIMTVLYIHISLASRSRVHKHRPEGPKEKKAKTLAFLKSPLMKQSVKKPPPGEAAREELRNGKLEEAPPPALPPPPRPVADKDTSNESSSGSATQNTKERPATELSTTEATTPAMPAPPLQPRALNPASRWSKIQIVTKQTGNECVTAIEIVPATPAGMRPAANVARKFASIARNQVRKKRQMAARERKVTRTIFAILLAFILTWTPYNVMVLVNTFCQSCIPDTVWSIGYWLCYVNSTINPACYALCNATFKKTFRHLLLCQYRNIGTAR
# CHRM4 antagonist: human M4 muscarinic receptor antagonists, primary screen, CHO cells, Fluo-8 calcium fluorescence; CHO-hM4 cells, ACh EC80; inhibition, % at 3 µM; AID 624125, 2012; Muscarinic acetylcholine receptor M4 (Homo sapiens), P08173; 360,000 tested, 0.73% active;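 active means inhibition above its plate's cutoff, the mean inhibition of sample wells plus 3 SD, cut at about 27% in these data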;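 further: 0% = acetylcholine EC80 with DMSO and 100% = DMSO without agonist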
# M5 antag: human M5 muscarinic receptor antagonists, primary screen, CHO cells, Fluo-8 calcium fluorescence; inhibition, % at 3 µM; CHO-hM5 cells, ACh EC80; 360,000 tested, 0.59% active; Muscarinic acetylcholine receptor M5 (Homo sapiens), P08912;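 active means inhibition above a per-plate cutoff, the mean of that plate's test compounds plus 3 SD, cut at about 27% in these data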;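 further: 0% = acetylcholine EC80 with DMSO and 100% = DMSO without agonist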
# CHRM5 agonist: human M5 muscarinic receptor agonists, primary screen, CHO-K1 cells, Fluo-8 calcium fluorescence; Muscarinic acetylcholine receptor M5 (Homo sapiens), P08912; CHO-K1 hM5 cells; 0% DMSO wells, 100% maximal acetylcholine response; activation, % at 3 µM; 360,000 tested, 0.19% active;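 active means activation above the run's mean over test compounds plus 3 SD, cut at about 23% in these data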;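 further: signal is peak over basal fluorescence ratio across the kinetic read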
# CHRM4 agonist: human M4 muscarinic receptor agonists, primary screen, CHO-K1 cells, Fluo-8 calcium fluorescence; Muscarinic acetylcholine receptor M4 (Homo sapiens), P08173; activation, % at 3 µM; CHO-K1 hM4/Gqi5; vehicle 0%, full acetylcholine response 100%; 360,000 tested, 0.14% active;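 active means activation above the run mean over all test wells plus 3 SD, cut at about 32% in these data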;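 further: peak over basal fluorescence ratio per well then scaled between controls; 0% = DMSO wells and 100% = acetylcholine at EC100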
# M5 PAM: human M5 muscarinic receptor positive allosteric modulators, primary screen, CHO-K1 cells, Fluo-8 calcium fluorescence. Muscarinic acetylcholine receptor M5 (Homo sapiens), P08912. CHO-K1 hM5, ACh EC20 PAM; 0% = ACh EC20, 100% = ACh EC100. activation, % at 3 µM. 360,000 tested, 0.3% active. AID 624038, 2012;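 active means activation above the run cutoff, the mean activation of all test compounds plus 3 SD, cut at about 18% in these data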
#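 Probe or stimulus: acetylcholine, EC20 level; Assay system: human M5 receptor in CHO-K1 cells; Schedule: compound preincubation 140 s before EC20 acetylcholine addition; Technique: intracellular calcium via Fluo-8 fluorescence; Dosing: single-point, 3 µM nominal; Read-out basis: percent activation from peak-over-basal fluorescence ratio, scaled EC20-to-EC100 acetylcholine; Repeats: one well per compound, no replicates.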
# * hit, by the source's call; ! = repeats disagree.
SMILES,M4 PAM,CHRM4 antagonist,M5 antag,CHRM5 agonist,CHRM4 agonist,M5 PAM
COc1cccc2c1C(=O)c1c(O)c3c(c(O)c1C2=O)C[C@@](O)(C(=O)CO)C[C@@H]3OC1CC(N)C(O)C(C)O1 (stereo not given in full),-2,4,26,75*,17,-29
Cn1cnc2c(=O)sc3ccccc3c21,-2,15,9,-1,1,3
CC(=O)Nc1nc(-c2ccc3c(c2)CC(C)N3C(=O)C2CC2)c(C)s1 (stereo not given),-8,-6,3,-3,2,-3
Cc1c(C2(O)CCCCC2)[nH]c2cc(C(F)(F)F)ccc12,-19,33*,5,-2,11,-28
Cc1cc(-c2ccccc2)n(-c2ccc(C(=O)N3CCN(c4ncccn4)CC3)cc2)n1,-8,32*,5,0,11,-14
Nc1cc(=O)[nH]c(SCCOc2ccccc2)n1,-10,2,27*,-1,18,-16
CC(C)(C)n1nnnc1C(c1cccc(C#N)c1)N1CCCCCC1 (stereo not given),14,-4,9,3,0,26*
CCOc1ccc(C(=O)Nc2cc(-c3nc4ccccc4[nH]3)ccc2C)cc1[N+](=O)[O-],7,-1,0,-4,6,-2
O=C1N/C(=C/c2ccc(N3CCCC3)cc2)C(=O)N1c1ccccc1,-7,-6,-5,-2,1,-4
Cc1ccc(-n2c(SCC(=O)Nc3ccc(Cl)cc3)nc(O)cc2=O)cc1,2,-4,32*,-9,0,-6
COc1ccc(C2SCC(=O)N2c2c(C)n(C)n(-c3ccccc3)c2=O)cc1OC (stereo not given),7,-7,0,5,1,33*
CC(C)Cn1c(=O)c(C(=O)Nc2ccncc2)c(O)c2ccccc21,-47,98*,100*,-20,1,-33
CCOC(=O)[C@]12CCC=C1N(Cc1ccc(Cl)cc1Cl)C(=O)[C@H](CC(=O)NCc1cccs1)C2,8,-11,-1,-2,-1,0
Cn1c(CNC(=O)C2CCCCC2)cc2cc(Cl)ccc21,17*,10,22,7,16,-2
C=CCNc1nc(NCCOc2ccccc2Cl)c2sc(-c3ccccc3)cc2n1,-3,-9,-3,-2,0,-2
CC(=O)c1cccc(NC(=O)NCCc2ccc(Cl)cc2)c1,16*,0,12,1,9,-2
Cc1ccc(C(=O)N2CCC(C(=O)Nc3cccc([N+](=O)[O-])c3)CC2)cc1,-4,-6,5,-5,2,-6
COc1cccc(N2CCN(C(=O)c3cccn4c(=O)c5c(C)c(C)sc5nc34)CC2)c1,3,2,-15,8,2,19*
COc1ccc(N=C2S/C(=C\c3ccc(OCC(=O)O)cc3)C(=O)N2CCc2c[nH]c3ccccc23)cc1,-6,-8,-6,8,2,-11
CC1=C(C(=O)NCc2ccco2)C2(CCC(C)CC2)OC1=O (stereo not given),1,-11,-4,2,1,1
O=C(Nc1ccc(Cl)cc1)C(Cl)C(=O)c1ccccc1 (stereo not given),-20,26*,8,-3,7,6
CN(Cc1ccccc1)C1CCN(Cc2ccccc2[N+](=O)[O-])CC1,-17,48*,11,-21,1,-15
CCN(C(=O)COC(=O)c1c(C)c(-c2ccccc2)nc2ccccc12)C1CCS(=O)(=O)C1 (stereo not given),-7,5,-2,25*,7,-2
COc1cccc(CNC(=O)CN2C(=O)c3ccccc3S2(=O)=O)c1,25*,-17,1,-2,1,-6
Cc1ccc(-n2nc(C)cc2NC(=O)c2ccc(C)s2)cc1,-34,46*,20,-12,0,-14
SMILES,M4 PAM,CHRM4 antagonist,M5 antag,CHRM5 agonist,CHRM4 agonist,M5 PAM
Cc1nc2ccc(C(=O)N3c4ccccc4N=C(c4ccc5c(c4)OCO5)C3C(=O)NCc3ccccc3)cc2[nH]1 (stereo not given),0,-7,11,-2,4,-1
C[C@H](NC(=O)[C@@H]1Cc2ccccc2CN1)C(=O)Nc1ccc2c(c1)OCCO2,5,-11,-21,-3,1,20*
CC(=O)N1CCN(Cc2nc3cc(NC(=O)c4ccccc4)ccc3n2C)CC1,6,-3,6,-2,1,0
CCNc1nnc(CCn2nc(C)c(Br)c2C)s1,11,2,-17,-1,2,24*
COc1ccc(C(=O)NCC(=O)OCC(=O)N2N=C(c3ccc(Cl)cc3)CC2c2ccco2)cc1OC (stereo not given),-6,-11,-18,0,8,-2
Cc1noc(-c2ccccc2)c1NC(=O)Nc1ccc(Cl)cc1,-58,37*,23,-2,10,-20
O=c1oc2c(CN3CCOCC3)c(O)ccc2c2c1CCC2,6,13,1,-3,0,-1
Oc1ccc(C[C@H]2CNCCN2CC2(c3ccccc3)CC2)cc1,7,-12,3,1,2,2
COc1ccc(NC(=O)c2cn(-c3ccccc3)nc2-c2ccncc2)cc1,0,1,5,-4,3,-7
O=[N+]([O-])c1c(Nc2cccc(O)c2)cc(Cl)c2nonc12,-2,60*,15,-5,-2,2
Cc1ccc(C(=O)Cn2c(C)cc(C)c(C#N)c2=O)cc1,5,-12,-8,5,1,29*
COc1cc(/C=C2/SC(=S)N(Cc3ccccc3)C2=O)ccc1O,2,-6,11,23*,10,1
CC1CCCN(C(C(=O)NC2CCCCC2)c2cc3c(cc2[N+](=O)[O-])OCO3)C1 (stereo not given),25*,-10,5,-1,0,-1
CCN1CCN(C(=O)c2cc(COc3ccc4ncccc4c3)on2)CC1,0,8,5,8,12,-13
CNC[C@@H]1Oc2cc(Br)ccc2S(=O)(=O)N([C@@H](C)CO)C[C@@H]1C,-13,48*,0,0,1,1
c1cc2c(cc1C1=NNC(=NC3CC3)SC1)OCCO2,2,-8,100*,-15,1,-30
Cc1sc2ncnc(NCc3ccccc3)c2c1C,-6,21,29*,2,9,-16
Cc1ccccc1C(=O)N=c1ccn(-c2nc3ccccc3nc2NS(=O)(=O)c2ccccc2)cc1,0,-3,12,-5,1,0
CN(c1ccccc1)S(=O)(=O)c1cccc(C(=O)NCC(c2cccs2)N2CCOCC2)c1 (stereo not given),-1,14,2,0,8,-4
